Data as given in ChEMBL document CHEMBL1811845, “Modulation of GABAA-receptors by honokiol and derivatives: subtype selectivity and structure-activity relationship” (J Med Chem, 2011).
pEC50: −log10 of the molar value.

Tests used:
[1] = molecular target: GABA-A receptor; GABA-A site (alpha1/beta2 interface) (Homo sapiens) (UniProt P14867+P47870); assay: Modulation of GABA Aalpha1beta2 receptor expressed in Xenopus laevis oocytes assessed as potentiation of GABA-induced chloride current at holding potential -70 mV by two-microelectrode voltage clamp technique relative to GABA; type: cell-based; settings: Oocyte
Procedure, shortened: (§1)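 Oocytes were injected with α1, α2, α3 or α5 plus β2 cRNA at a 1:1 ratio and stored at 18 °C in ND96, pH 7.4. Enhancement was (I(GABA+compound)/IGABA)−1, and concentration-response data were Hill-fitted for EC50 and nH. Matched DMSO was ≤0.3%.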

Oocyte = assay: Modulation of GABA alpha1beta2gamma2s receptor expressed in Xenopus laevis oocytes assessed as potentiation of GABA-induced chloride current at holding potential -70 mV at 10 uM by two-microelectrode voltage clamp technique relative to GABA; type: cell-based
[2] = molecular target: T1, Gamma-aminobutyric acid receptor subunit alpha-5/beta-2 (Homo sapiens, UniProt P31644+P47870); assay: Modulation of GABA Aalpha5beta2 receptor expressed in Xenopus laevis oocytes assessed as potentiation of GABA-induced chloride current at holding potential -70 mV by two-microelectrode voltage clamp technique; type: cell-based, Oocyte
T1 sequence (P47870 whole entry): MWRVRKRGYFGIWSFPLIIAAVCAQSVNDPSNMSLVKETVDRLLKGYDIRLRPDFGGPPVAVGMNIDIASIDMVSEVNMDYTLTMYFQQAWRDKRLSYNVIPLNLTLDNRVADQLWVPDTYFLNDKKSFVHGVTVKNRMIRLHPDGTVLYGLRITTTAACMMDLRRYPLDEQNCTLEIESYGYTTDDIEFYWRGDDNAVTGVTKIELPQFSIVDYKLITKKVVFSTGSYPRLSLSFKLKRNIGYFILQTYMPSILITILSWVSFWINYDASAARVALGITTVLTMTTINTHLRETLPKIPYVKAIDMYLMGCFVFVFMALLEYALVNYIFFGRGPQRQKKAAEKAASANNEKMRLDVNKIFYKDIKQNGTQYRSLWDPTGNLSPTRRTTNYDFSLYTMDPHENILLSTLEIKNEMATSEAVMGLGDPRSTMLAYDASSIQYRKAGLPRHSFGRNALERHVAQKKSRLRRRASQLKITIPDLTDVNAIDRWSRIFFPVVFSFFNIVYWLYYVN
T1 sequence (P31644 whole entry): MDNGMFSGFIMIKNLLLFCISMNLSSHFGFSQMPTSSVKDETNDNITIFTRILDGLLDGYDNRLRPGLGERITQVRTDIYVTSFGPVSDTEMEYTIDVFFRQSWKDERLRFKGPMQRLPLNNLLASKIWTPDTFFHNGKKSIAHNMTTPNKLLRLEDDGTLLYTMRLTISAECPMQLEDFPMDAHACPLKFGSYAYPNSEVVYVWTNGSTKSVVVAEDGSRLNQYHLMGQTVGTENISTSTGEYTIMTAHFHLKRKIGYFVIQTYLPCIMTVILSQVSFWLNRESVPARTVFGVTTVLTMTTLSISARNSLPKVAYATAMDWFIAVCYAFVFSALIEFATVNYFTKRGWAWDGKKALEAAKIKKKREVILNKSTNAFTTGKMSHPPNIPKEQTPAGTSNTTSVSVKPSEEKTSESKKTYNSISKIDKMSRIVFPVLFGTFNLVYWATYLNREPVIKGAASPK
Procedure, shortened: (§2)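 Stage V–VI Xenopus oocytes, defolliculated with 2 mg/mL collagenase, injected with α(1, 2, 3 or 5) and β2 cRNAs mixed 1:1, then kept at 18 °C in ND96 (pH 7.4). Enhancement = I(GABA+compound)/IGABA − 1. Curves were Hill-fitted for EC50. Bath DMSO was at most 0.3%, matched in controls.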

[3] = molecular target: Gamma-aminobutyric acid receptor subunit alpha-2/beta-2 (Homo sapiens) (UniProt P47870+P47869); assay: Modulation of GABA Aalpha2beta2 receptor expressed in Xenopus laevis oocytes assessed as potentiation of GABA-induced chloride current at holding potential -70 mV by two-microelectrode voltage clamp technique relative to GABA; type: cell-based; settings: Oocyte; procedure, shortened: as §1
[4] = molecular target: Gamma-aminobutyric acid receptor subunit alpha-3/ beta-2 (Homo sapiens) (UniProt P47870+P34903); assay: Modulation of GABA Aalpha3beta2 receptor expressed in Xenopus laevis oocytes assessed as potentiation of GABA-induced chloride current at holding potential -70 mV by two-microelectrode voltage clamp technique relative to GABA; type: cell-based; settings: Oocyte; procedure, shortened: as §1
[5] = molecular target: T2, Gamma-aminobutyric acid receptor subunit alpha-2/beta-2 (Homo sapiens, UniProt P47869+P47870); assay: Modulation of GABA Aalpha2beta2 receptor expressed in Xenopus laevis oocytes assessed as potentiation of GABA-induced chloride current at holding potential -70 mV by two-microelectrode voltage clamp technique; type: cell-based, Oocyte; procedure, shortened: as §2
T2 sequence (P47870 whole entry): T1 sequence (P47870 whole entry)
T2 sequence (P47869 whole entry): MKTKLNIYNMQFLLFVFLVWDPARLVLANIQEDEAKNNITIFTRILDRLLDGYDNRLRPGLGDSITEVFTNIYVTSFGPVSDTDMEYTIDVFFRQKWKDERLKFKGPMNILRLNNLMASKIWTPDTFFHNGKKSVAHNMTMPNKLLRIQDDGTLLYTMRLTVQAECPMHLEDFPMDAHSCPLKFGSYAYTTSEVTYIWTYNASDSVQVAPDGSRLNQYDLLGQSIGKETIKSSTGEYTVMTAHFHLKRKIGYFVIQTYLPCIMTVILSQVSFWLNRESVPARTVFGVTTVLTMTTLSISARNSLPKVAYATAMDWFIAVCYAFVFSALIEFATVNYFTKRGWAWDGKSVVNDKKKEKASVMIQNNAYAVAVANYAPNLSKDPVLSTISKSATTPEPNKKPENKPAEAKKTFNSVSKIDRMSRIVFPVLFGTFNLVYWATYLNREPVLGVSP

[6] = molecular target: Gamma-aminobutyric acid receptor subunit alpha-1/ beta-1 (Homo sapiens) (UniProt P14867+P18505); assay: Modulation of GABA Aalpha1beta1 receptor expressed in Xenopus laevis oocytes assessed as potentiation of GABA-induced chloride current at holding potential -70 mV by two-microelectrode voltage clamp technique relative to GABA; type: cell-based; settings: Oocyte
Procedure, shortened: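 Stage V–VI female Xenopus oocytes were defolliculated with collagenase and injected with α1 and β1 cRNA at a 3:1 ratio. Oocytes were held at 18 °C in ND96, pH 7.4. Enhancement was (I(GABA+compound)/IGABA)−1, and EC50 and nH came from Hill fits. DMSO was ≤0.3% and matched in controls.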

## C=CCc1ccc(O)c(-c2ccc(O)c(CC=C)c2)c1 [HONOKIOL]
[1]
  Smax: 1030%
Oocyte
  Activity: 101%
[2]
  pEC50: 4.63
[3]
  Smax: 1130%
[4]
  Smax: 2390%
[5]
  pEC50: 4.33
[6]
  Smax: 260%
